Data: ChEMBL document CHEMBL2390927, “Design, synthesis and antimicrobial evaluation of novel benzimidazole type of Fluconazole analogues and their synergistic effects with Chloromycin, Norfloxacin and Fluconazole” (2013)
In brackets after ≈: the same amount, converted by molar mass.

Tests used:
[1] = test system: Saccharomyces cerevisiae; experiment: Antifungal activity against Saccharomyces cerevisiae after 24 hrs by two-fold serial dilution method; format: functional
Summary of the method: (§1)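 Spore suspension in sterile distilled water from one-day-old cultures on Sabouraud agar, final 1–5 × 10³ spore mL⁻¹. Compound stocks diluted in sterile RPMI 1640 as two-fold serial dilutions in microdilution plates. MIC is the lowest concentration completely inhibiting growth. Growth monitored visually and spectrophotometrically, in triplicate.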

[2] = test system: Salmonella typhi; experiment: Antibacterial activity against Bacillus typhi after 24 hrs by two-fold serial dilution method; format: functional, Salmonella enterica subsp. enterica serovar Typhi; details: Salmonella enterica
Summary of the method: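 Two-fold serial dilution in 96-well plates following NCCLS; compounds dissolved in DMSO as stocks, then diluted in Mueller-Hinton broth; bacterial suspension adjusted with sterile saline to 1 × 10⁵ CFU; MIC taken as lowest concentration completely inhibiting growth, monitored visually and spectrophotometrically; DMSO-plus-inoculum well as solvent control; triplicate.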

[3] = test system: Bacillus; experiment: Antibacterial activity against Bacillus proteus ATCC 13315 after 24 hrs by two-fold serial dilution method; format: functional; details: ATCC 13315, 24 h
Summary of the method: (§2)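 MIC taken as the lowest concentration giving complete growth inhibition, by standard two-fold serial dilution in 96-well plates following NCCLS. Stocks in DMSO, diluted in Mueller–Hinton broth. Inoculum adjusted with sterile saline to 1 × 10⁵ CFU. DMSO with inoculum and no drug served as solvent control. Growth read visually and spectrophotometrically, in triplicate.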

[4] = test system: Staphylococcus aureus; experiment: Antibacterial activity against Staphylococcus aureus ATCC 6538 after 24 hrs by two-fold serial dilution method; format: functional; details: ATCC 6538, 24 h
[5] = test system: Cyberlindnera jadinii; experiment: Antifungal activity against Candida utilis after 24 hrs by two-fold serial dilution method; format: functional; details: Williopsis jadinii; summary of the method: as §1
[6] = test system: Micrococcus luteus; experiment: Antibacterial activity against Micrococcus luteus ATCC 4698 after 24 hrs by two-fold serial dilution method; format: functional; details: ATCC 4698, 24 h; summary of the method: as §2
[7] = test system: Escherichia coli; experiment: Antibacterial activity against Escherichia coli JM109 after 24 hrs by two-fold serial dilution method; format: functional; details: JM109, 24 h
[8] = test system: Candida; experiment: Antifungal activity against Candida mycoderma after 24 hrs by two-fold serial dilution method; format: functional; summary of the method: as §1
[9] = test system: Candida albicans; experiment: Antifungal activity against Candida albicans ATCC 76615 after 24 hrs by two-fold serial dilution method; format: functional; details: ATCC 76615, 24 h; summary of the method: as §1
[10] = test system: Pseudomonas aeruginosa; experiment: Antibacterial activity against Pseudomonas aeruginosa ATCC 27853 after 24 hrs by two-fold serial dilution method; format: functional; details: ATCC 27853, 24 h; summary of the method: as §2
[11] = test system: Bacillus subtilis; experiment: Antibacterial activity against Bacillus subtilis ATCC 21216 after 24 hrs by two-fold serial dilution method; format: functional; details: ATCC 21216, 24 h; summary of the method: as §2
[12] = test system: Staphylococcus aureus; experiment: Antibacterial activity against methicillin-resistant Staphylococcus aureus N315 after 24 hrs by two-fold serial dilution method; format: functional; details: N315, 24 h
[13] = test system: Aspergillus flavus; experiment: Antifungal activity against Aspergillus flavus after 24 hrs by two-fold serial dilution method; format: functional; summary of the method: as §1

| Structure (SMILES) | MIC [1] [µg/mL] | MIC [2] [µg/mL] | MIC [3] [µg/mL] | MIC [4] [µg/mL] | MIC [5] [µg/mL] | MIC [6] [µg/mL] | MIC [7] [µg/mL] | MIC [8] [µg/mL] | MIC [9] [µg/mL] | MIC [10] [µg/mL] | MIC [11] [µg/mL] | MIC [12] [µg/mL] | MIC [13] [µg/mL] |
| --- | --- | --- | --- | --- | --- | --- | --- | --- | --- | --- | --- | --- | --- |
| Fc1ccc(CN(Cc2nc3ccccc3[nH]2)c2ccc(Cl)cc2Cl)c(F)c1 | 32 (≈ 76.5 µM) | 32 (≈ 76.5 µM) | 16 (≈ 38.3 µM) | 64 (≈ 153 µM) | 64 (≈ 153 µM) | 128 (≈ 306 µM) | 64 (≈ 153 µM) | 32 (≈ 76.5 µM) | 32 (≈ 76.5 µM) | 128 (≈ 306 µM) | 16 (≈ 38.3 µM) | 64 (≈ 153 µM) | 64 (≈ 153 µM) |
| FC(F)(F)c1cc(N(Cc2nc3ccccc3[nH]2)Cc2ccc(Cl)cc2Cl)cc(C(F)(F)F)c1 | 32 (≈ 61.7 µM) | 64 (≈ 123 µM) | 32 (≈ 61.7 µM) | 64 (≈ 123 µM) | 64 (≈ 123 µM) | 128 (≈ 247 µM) | 64 (≈ 123 µM) | 64 (≈ 123 µM) | 64 (≈ 123 µM) | 128 (≈ 247 µM) | 64 (≈ 123 µM) | 64 (≈ 123 µM) | 64 (≈ 123 µM) |
| Cc1cc(=O)oc2cc(OCCCCCCN(Cc3nc4ccccc4[nH]3)c3ccc(F)cc3)ccc12 | 32 (≈ 64.1 µM) | 64 (≈ 128 µM) | 64 (≈ 128 µM) | 32 (≈ 64.1 µM) | 16 (≈ 32 µM) | 128 (≈ 256 µM) | 128 (≈ 256 µM) | 32 (≈ 64.1 µM) | 16 (≈ 32 µM) | 16 (≈ 32 µM) | 16 (≈ 32 µM) | 128 (≈ 256 µM) | 32 (≈ 64.1 µM) |
| CC(=O)c1cc2ccc(OCc3ccc(CN(Cc4nc5ccccc5[nH]4)c4ccc(C)cc4)cc3)cc2oc1=O | 32 (≈ 58.9 µM) | 128 (≈ 235 µM) | 256 (≈ 471 µM) | 128 (≈ 235 µM) | 64 (≈ 118 µM) | 128 (≈ 235 µM) | 128 (≈ 235 µM) | 128 (≈ 235 µM) | 64 (≈ 118 µM) | 128 (≈ 235 µM) | 64 (≈ 118 µM) | 64 (≈ 118 µM) | 64 (≈ 118 µM) |
| Fc1ccccc1N(CCCCn1c2ccccc2c2ccccc21)Cc1nc2ccccc2[nH]1 | 64 (≈ 138 µM) | 128 (≈ 277 µM) | 64 (≈ 138 µM) | 64 (≈ 138 µM) | 32 (≈ 69.2 µM) | 128 (≈ 277 µM) | 128 (≈ 277 µM) | 64 (≈ 138 µM) | 32 (≈ 69.2 µM) | 64 (≈ 138 µM) | 64 (≈ 138 µM) | 128 (≈ 277 µM) | 64 (≈ 138 µM) |
| CCCCCCCCCCN(Cc1nc2ccccc2[nH]1)c1ccc(C)cc1 | 32 (≈ 84.8 µM) | 128 (≈ 339 µM) | 256 (≈ 678 µM) | 128 (≈ 339 µM) | 64 (≈ 170 µM) | 128 (≈ 339 µM) | 128 (≈ 339 µM) | 128 (≈ 339 µM) | 64 (≈ 170 µM) | 128 (≈ 339 µM) | 64 (≈ 170 µM) | 64 (≈ 170 µM) | 64 (≈ 170 µM) |
| CCCCCCCCCCCCN(Cc1nc2ccccc2[nH]1)c1ccc(C)cc1 | 64 (≈ 158 µM) | 64 (≈ 158 µM) | 64 (≈ 158 µM) | 64 (≈ 158 µM) | 32 (≈ 78.9 µM) | 64 (≈ 158 µM) | 128 (≈ 316 µM) | 16 (≈ 39.4 µM) | 64 (≈ 158 µM) | 128 (≈ 316 µM) | 128 (≈ 316 µM) | 128 (≈ 316 µM) | 64 (≈ 158 µM) |
| CCCCCCCCCCCCCCCCCCN(Cc1nc2ccccc2[nH]1)c1ccc(C)cc1 | 64 (≈ 131 µM) | 64 (≈ 131 µM) | 64 (≈ 131 µM) | 128 (≈ 261 µM) | 32 (≈ 65.3 µM) | 256 (≈ 523 µM) | 256 (≈ 523 µM) | 32 (≈ 65.3 µM) | 32 (≈ 65.3 µM) | 64 (≈ 131 µM) | 64 (≈ 131 µM) | 128 (≈ 261 µM) | 64 (≈ 131 µM) |
| Fc1ccccc1N(Cc1ccc(Cl)c(Cl)c1)Cc1nc2ccccc2[nH]1 | 64 (≈ 160 µM) | 128 (≈ 320 µM) | 64 (≈ 160 µM) | 64 (≈ 160 µM) | 32 (≈ 79.9 µM) | 128 (≈ 320 µM) | 32 (≈ 79.9 µM) | 32 (≈ 79.9 µM) | 32 (≈ 79.9 µM) | 64 (≈ 160 µM) | 32 (≈ 79.9 µM) | 128 (≈ 320 µM) | 64 (≈ 160 µM) |
| FC(F)(F)c1cccc(N(Cc2nc3ccccc3[nH]2)Cc2ccc(Cl)cc2Cl)c1 | 32 (≈ 71.1 µM) | 32 (≈ 71.1 µM) | 64 (≈ 142 µM) | 32 (≈ 71.1 µM) | 32 (≈ 71.1 µM) | 32 (≈ 71.1 µM) | 64 (≈ 142 µM) | 32 (≈ 71.1 µM) | 64 (≈ 142 µM) | 32 (≈ 71.1 µM) | 64 (≈ 142 µM) | 32 (≈ 71.1 µM) | 64 (≈ 142 µM) |
| Fc1ccc(N(Cc2nc3ccccc3[nH]2)Cc2ccc(Cl)cc2Cl)cc1 | 64 (≈ 160 µM) | 64 (≈ 160 µM) | 32 (≈ 79.9 µM) | 32 (≈ 79.9 µM) | 32 (≈ 79.9 µM) | 64 (≈ 160 µM) | 128 (≈ 320 µM) | 64 (≈ 160 µM) | 32 (≈ 79.9 µM) | 64 (≈ 160 µM) | 64 (≈ 160 µM) | 64 (≈ 160 µM) | 64 (≈ 160 µM) |
